Screen size: about 300,000 compounds; about 1,200 (0.4%) were called active.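 The calls were made as follows: active = B-score over 3 SD under the library average, no early fluorescence shift, positive overall ratio signal; inactive = the rest.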 The list comes from a sample in which actives are over-represented; it also holds similar structures and randomly drawn compounds.
What follows are molecules tested against Short transient receptor potential channel 4 (Mus musculus) (UniProt Q9QUQ5) (assay: blockers of DAMGO-evoked TRPC4 calcium flux – Fluo4 calcium, HEK293 TRPC4beta/mu-opioid cells, primary screen (AID 2247)). Settings: at 10 µM; stronger effect = lower value.
Procedure, shortened: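 System: stable TRPC4beta/mu-opioid receptor HEK293 cells; Dosing: single-point compound dosing; Measured by: Fluo4 Ca2+ flux fluorescence; Read-out basis: per-well B score of integrated baseline-normalized Fluo4 ratio.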

Chain of Short transient receptor potential channel 4 (Mus musculus) (Q9QUQ5 whole entry, looked up): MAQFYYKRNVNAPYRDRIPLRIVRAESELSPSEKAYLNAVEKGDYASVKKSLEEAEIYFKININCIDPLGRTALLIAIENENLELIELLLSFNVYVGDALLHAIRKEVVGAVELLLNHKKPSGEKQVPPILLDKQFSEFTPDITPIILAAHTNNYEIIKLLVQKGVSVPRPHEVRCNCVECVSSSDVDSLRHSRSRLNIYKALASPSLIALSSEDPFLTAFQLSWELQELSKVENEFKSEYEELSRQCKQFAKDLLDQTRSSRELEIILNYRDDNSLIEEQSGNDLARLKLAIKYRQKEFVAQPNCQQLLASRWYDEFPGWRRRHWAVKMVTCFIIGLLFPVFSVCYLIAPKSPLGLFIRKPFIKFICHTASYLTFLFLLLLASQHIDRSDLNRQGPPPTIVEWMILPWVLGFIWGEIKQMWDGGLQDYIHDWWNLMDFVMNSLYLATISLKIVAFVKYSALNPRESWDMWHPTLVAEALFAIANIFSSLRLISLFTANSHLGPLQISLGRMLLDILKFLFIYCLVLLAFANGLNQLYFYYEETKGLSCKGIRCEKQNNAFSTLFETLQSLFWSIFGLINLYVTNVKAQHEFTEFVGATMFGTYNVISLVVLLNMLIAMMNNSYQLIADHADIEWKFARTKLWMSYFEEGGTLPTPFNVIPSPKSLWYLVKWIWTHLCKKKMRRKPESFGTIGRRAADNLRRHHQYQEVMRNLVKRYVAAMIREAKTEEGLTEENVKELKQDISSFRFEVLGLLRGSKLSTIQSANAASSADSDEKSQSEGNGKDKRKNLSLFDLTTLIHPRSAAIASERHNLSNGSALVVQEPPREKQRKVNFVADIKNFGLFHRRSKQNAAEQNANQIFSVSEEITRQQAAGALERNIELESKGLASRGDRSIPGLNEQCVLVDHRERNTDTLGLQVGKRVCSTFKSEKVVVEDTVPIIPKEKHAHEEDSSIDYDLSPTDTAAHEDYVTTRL

Compound	B-score
CCOC(=O)N1CCN(S(=O)(=O)N2CCCC(C(=O)NCCCN3CCC(C)CC3)C2)CC1 (configuration not stated)	inactive
Cc1cccc(NS(=O)(=O)c2ccc(C)c(C(N)=O)c2)c1	inactive
CCCSc1nc2c(c(=O)n(C)c(=O)n2C)n1Cc1ccc(C)cc1	inactive
CCN(CC)CCN(C(=O)c1cc(Cl)sc1Cl)c1nc2cc3c(cc2s1)OCO3	inactive
CC(C)n1c(NCc2c[nH]c3ccccc23)nc2ccccc21	-8 (active)
Cc1ccc(S(=O)(=O)CC(=O)Nc2sc(C)c(C)c2C(N)=O)cc1	inactive
COC(=O)c1sccc1NC(=O)CCC1CCCC1	inactive
CSc1ccc(/C=N/NC(=O)c2cccc(Cl)c2)cc1	inactive
COc1ccc(/C=N/Nc2ncnc3sc4c(c23)CCCC4)cc1O	inactive
CC(C)Sc1ncnc2c1cnn2-c1ccccc1	inactive
O/N=C(\C[n+]1ccccc1)c1ccc(Br)cc1	inactive
CC(NCc1ccccc1OC1CCCC1)c1ccccc1 (configuration not stated)	-6 (active)
COc1cc(C(F)(F)F)nc2c(Br)c(C(C)(C)C)nn12	-6 (active)
N#Cc1cccc(Nc2c3c(nc4ccccc24)CCCC3)c1	inactive
COc1cc(CN2CCC(C(N)=O)CC2)ccc1OCc1ccccc1	inactive
CCCCCCCCCCOC(=O)Cn1c(COc2cccc(OC)c2)[n+](C)c2ccccc21	-6 (active)
NS(=O)(=O)c1ccc(CCNc2nc(C(F)(F)F)nc3ccccc23)cc1	inactive
CCC1CCCCN1S(=O)(=O)Cc1ccccc1Cl (configuration not stated)	inactive
Cc1ccc(NC(=O)CSc2nc(=O)n(CCN(C)C)c3c2CCCC3)c(C)c1	inactive
NS(=O)(=O)c1ccc(NC(=S)Nc2ccc(Br)c(Cl)c2)cc1	inactive
NC1=NC[C@@H](Cc2ccc(O)cc2)N1CC1CCCCC1	inactive
COc1cc(N2CCCC2)c(OC)cc1/C=C(/C#N)c1cccc(Br)c1	inactive

Compound	B-score
Fc1ccccc1COc1ccccc1CNCc1ccncc1	-7 (active)
Cc1ccc(NS(=O)(=O)c2ccc(C)c(NC(=O)COc3ccc4ccccc4c3)c2)c(C)c1	inactive
CN(Cc1ccccc1F)C(=O)C(Cc1ccccc1)NC(=O)c1ccccc1 (configuration not stated)	inactive
CC1CCCN(CCOCCOc2ccccc2-c2ccccc2)C1 (configuration not stated)	-7 (active)
O=S(=O)(O)Oc1c[nH]c2ccccc12	inactive
Cc1c(CN2CCC(n3nccc3NC(=O)CCc3ccccc3)CC2)cnn1C	-7 (active)
Cc1cccc(Cn2c(SCCO)nc3c2c(=O)n(C)c(=O)n3C)c1	inactive
CC(=O)Nc1ccc(S(=O)(=O)Oc2ccc(Br)cc2C(=S)N2CCOCC2)cc1	inactive
O=C(COC(=O)c1ccc(F)cc1)NCCCc1ccccc1	inactive
O=C(COc1ccccc1Cl)Nc1ccccc1C(=O)NC1CC1	inactive
O=C(OCC(=O)N1CCCC1=O)c1cc(S(=O)(=O)N2CCOCC2)ccc1Cl	inactive
Cc1ccc(Nc2ccc(C(N)=O)cc2[N+](=O)[O-])cc1	inactive
CC(C)c1ccc(S(=O)(=O)N2CCC3(CC2)OCCO3)cc1	inactive
CCc1ccc(NC(=O)CN2CCC(C(=O)c3ccc(OC)cc3)CC2)cc1	inactive
CCOC(=O)c1cc(C#N)c(N2CCCCC2)nc1-c1ccccc1	-8 (active)
Cc1ccc(-n2c(C)cc(/C=N\NC(=O)CC(=O)NC(C)C)c2C)cc1	inactive
O=C(CCN1CCc2ccccc2C(O)(c2ccccc2)C1)c1ccc2c(c1)OCCO2 (configuration not stated)	-7 (active)
C[N+](C)(C)CCOP(=O)([O-])OC[C@H](O)CO	inactive
CCc1ccc(C(CNc2nc(C(F)(F)F)nc3ccccc23)N(C)C)cc1 (configuration not stated)	-7 (active)
CCc1ccc2oc(=O)cc(CN3CCCCC3C)c2c1 (configuration not stated)	inactive
O=C(CN(Cc1ccc(Br)cc1)S(=O)(=O)c1ccccc1)NCc1ccncc1	inactive
Cc1cc(C)c2cc(CN(Cc3nnnn3Cc3ccc(F)cc3)C3CCCC3)c(=O)[nH]c2c1	inactive

Compound	B-score
Cc1cccc2cc(CN(Cc3ccc4c(c3)OCO4)Cc3nnnn3C3CCCC3)c(=O)[nH]c12	inactive
CCOc1ccc2nc(N3CCCN(C(=O)Nc4ccccc4C)CC3)c(C#N)cc2c1	inactive
Cc1cc(N/N=C/c2ccccc2F)c2ccccc2n1	-8 (active)
Nc1ccc(C(=O)N2CCN(S(=O)(=O)c3ccc(Cl)cc3)CC2)cc1[N+](=O)[O-]	inactive
Cc1ccnc(N2CCN(C(=O)CSc3nc4ccccc4nc3N3CCCCC3)CC2)c1	inactive
CC(=O)NC1CC2CCCC(C1)N2CC(=O)Nc1ccccc1 (configuration not stated)	inactive
CSc1ccc(/C=N\NC(=O)CC(=O)NC(C)C)cc1	-8 (active)
Cc1cc(C(C)(C)C)n2nc(C)c(-c3ccccc3)c2n1	inactive
COc1ccc(NC(=O)CCCC2CCCCC2)c(OC)c1	inactive
O=C(CN1CCN(c2ccccc2F)CC1)c1ccc2c(c1)OCO2	inactive
CC1CC(C)CN(CCCNC(=O)c2csc3c2CCCCC3)C1 (configuration not stated)	inactive
CC1CN(CCCOc2ccccc2-c2ccccc2)CC(C)O1 (configuration not stated)	inactive
O=[N+]([O-])c1ccccc1Nc1ccc(O)cc1	-6 (active)
Cc1ccc(CN(C(=O)c2sc3ccccc3c2Cl)C2CCS(=O)(=O)C2)cc1 (configuration not stated)	inactive
Cc1ccccc1N(C(=O)Cc1cccs1)C(C(=O)NC1CCCCC1)c1cn(C)nc1C (configuration not stated)	inactive
COc1ccc(-n2ncc3c(SCC(=O)NNC(C)=O)ncnc32)cc1	inactive
FC(F)Oc1ccccc1NC(=S)Nc1cccc(Cl)c1Cl	-7 (active)
CCCCCCCCCOC1OC(CO)C(O)C(O)C1NC(C)=O (configuration not stated)	inactive
N#Cc1c(NC(=O)C2CCCO2)sc2c1CCCCC2 (configuration not stated)	inactive
Cc1noc(C)c1COc1ccccc1C(=O)N(C)CC(=O)Nc1cccc(F)c1	inactive
N#CCCCn1c(O)c(N=NC(=O)C(O)c2ccccc2)c2ccccc21 (configuration not stated)	inactive
Cc1c(Cl)c([N+](=O)[O-])nn1CC(=O)NCCCN1CCOCC1	inactive

Compound	B-score
CCCc1c(C(=O)N/N=C(\C)CCc2ccc(OC)cc2)nnn1-c1nonc1N	inactive
Cc1ccc(-c2nn(-c3cccc(F)c3)cc2CNCCc2ccncc2)o1	inactive
N#Cc1c(NC(=O)C2CC(Cl)=CCC2C(=O)O)sc2c1CCCCC2 (configuration not stated)	-6 (active)
COc1ccc(Nc2cc(Sc3ccc(OC)cc3)ncn2)cc1	inactive
N=c1c2c3c(sc2ncn1N)CCCC3	inactive
c1ccc(-c2ccccc2OCCN2CCCCC2)cc1	inactive
Cc1ccc(CNC(=O)C(=O)c2cn(CC(=O)N3CCCC3)c3ccccc23)cc1	inactive
COc1ccc2[nH]c(=O)c(CN(Cc3cccnc3)S(=O)(=O)c3ccccc3F)cc2c1	inactive
Nc1nc(-c2ccccc2)cc(-c2ccccc2)n1	inactive
COc1cc(CNC2CCCC2)c(Br)cc1OCc1ccccc1	-6 (active)
COn1c(-c2ccc(Cl)cc2Cl)nc2ncccc21	inactive
Cc1cc(NC(=O)CN2C(=O)NC(C)(CCc3ccccc3)C2=O)no1 (configuration not stated)	inactive
CCC(O)C1CCN(Cc2cn(-c3ccc(OC)cc3)nc2-c2cccc(F)c2)CC1 (configuration not stated)	-8 (active)
Cc1nn(-c2ccccc2)c2[nH]c(C(F)(F)F)cc(=O)c12	-7 (active)
CCn1c(COc2cccc(OC)c2)nnc1SCC(=O)N1CCOCC1	inactive
Cc1onc(-c2c(Cl)cccc2Cl)c1C(=O)NNC(=O)c1c(-c2c(Cl)cccc2Cl)noc1C	inactive
N#Cc1c(-c2ccccc2)nc(SCc2cccc(C(F)(F)F)c2)[nH]c1=O	inactive
COc1cccc2cc(C(N)=O)/c(=N\NC(=O)c3ccccc3)oc12	-6 (active)
Cc1nc2c(c(C)nn2-c2ccccc2)c(C)c1C	inactive
CC(c1ccccn1)N(C)C(=O)c1ccc2nc(Cc3cccc(Cl)c3)oc2c1 (configuration not stated)	inactive
c1ccc(COc2ccccc2CNCc2cccnc2)cc1	inactive
O=C(COC(=O)c1ccc([N+](=O)[O-])cc1Cl)NC(=O)c1ccccc1	inactive

Compound	B-score
CN(CC(=O)N1CCN(c2ccccc2)CC1)S(=O)(=O)c1cccs1	inactive
CN(CC(=O)Nc1cccc(F)c1)C(=O)C1=COCCO1	inactive
CC(C)Oc1ccc(CCC(=O)NNC(=S)NCc2ccccc2)cc1	-6 (active)
O=C(NNC(=S)NCc1ccccc1)c1ccc(OC(F)F)cc1	inactive
COc1ccc(CN(C)Cc2nc3cc(OC)c(OC)cc3c(=O)[nH]2)c(OC)c1	inactive
O=C(NC1CC1)C1CCCN(C(=O)NC2CCCCC2)C1 (configuration not stated)	inactive
O=C(c1cccc(C(=O)N2CCN(c3ccc(F)cc3)CC2)c1)N1CCN(c2ccc(F)cc2)CC1	-8 (active)
Clc1ccc(-c2ncc3ccccn23)c(Cl)c1	inactive
COc1ccc(Cc2nc3ccc(C(=O)NCC4CCOCC4)cc3o2)cc1OC	inactive
Cn1c(SCC(=O)N2CCCc3ccccc32)nc2ccccc2c1=O	inactive
O=C(CSc1nc2ccccc2c(=O)n1CCCO)N1CCc2ccccc21	-7 (active)
Cn1c(=O)[nH]c(=O)c2c1nc(NCCCn1ccnc1)n2Cc1cccc(Br)c1	inactive
CCOC(=O)C1CCN(Cc2ccc(-c3ccccc3)cc2)CC1	inactive
Nc1cc(N)nc(SCc2cccc(F)c2)n1	inactive
COc1cccc(CNc2nc(C(F)(F)F)nc3ccccc23)c1	inactive
CC1C(=O)N2CCCc3cc(S(=O)(=O)NCc4ccc(F)cc4)cc1c32 (configuration not stated)	inactive
O=C(c1cc2cc(F)ccc2[nH]1)N1CCN(c2ccc(F)cc2)CC1	inactive
CCc1nn(CCCC(=O)Nc2ccc(C)c(C)c2)c(=O)c2cc3occc3n12	inactive
O=C(O)C(F)(F)C(NCc1ccccc1)c1ccccc1 (configuration not stated)	inactive
